The results in this text go back to ChEMBL document CHEMBL2440035, “Azetidines and spiro azetidines as novel P2 units in hepatitis C virus NS3 protease inhibitors” (Bioorg Med Chem Lett, 2013).

Molecules are shown by their SMILES.

One data set concerns Hepatitis C virus. Nature of the data set: Antiviral activity against Hepatitis C virus infected in human HuH7 cells assessed as viral RNA replication. It counts as functional, organism-based, Hepacivirus hominis. As to conditions: Huh-7. In a few lines:
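Subgenomic HCV replicon in Huh7 cells; inhibition of HCV RNA replication measured by extraction and amplification of HCV RNA. Each concentration run in triplicate and reported as mean; EC50 derived.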

The test system of a further data set is PBMC. As to the kind of experiment: Cytotoxicity against human PBMC. It is filed as cell-based. The method, boiled down:
(§1)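 Cytotoxicity was profiled in three cell types: primary human peripheral blood mononuclear (PBM) cells, CEM (a human T-cell-derived line) and Vero (African green monkey kidney epithelial cells).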

The test system of the next data set is Vero. As to the kind of experiment: Cytotoxicity against african green monkey Vero cells. It counts as cell-based. The note with it: chlorocebus sabaeus. In a few lines:
as §1

Another data set relates to CCRF-CEM. Nature of the data set: Cytotoxicity against human CEM cells. It is filed as cell-based. The method, boiled down:
as §1

Another data set deals with Huh-7. As to the kind of experiment: Cytotoxicity against human HuH7 cells. It is filed as cell-based. The method, boiled down: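 Huh7 cytotoxicity measured together with the replicon antiviral assay, by extraction and amplification of ribosomal RNA. Each concentration run in triplicate and reported as mean.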

One may read the EC50 as the concentration at which the effect is half-maximal. One may read the EC90 as the concentration needed for an effect of 90%. As a reminder, the CC50 is the concentration that lowers cell viability or growth by half. Regarding `CC(C)(C)[C@H](NC(=O)[C@@H](NC(=O)c1cnccn1)C1CCCCC1)C(=O)N1CC2(Cc3ccccc3C2)C1C(=O)NC(CC1CC1)C(=O)C(=O)NC1CC1` (some centres undefined), the concentration for a half-maximal effect (EC50) in the data set with Hepatitis C virus was 0.8 µM. The EC90 in the data set on Hepatitis C virus worked out at 1.5 µM. Besides, the values for the CC50 in the data set on PBMC, with Vero and in the data set with CCRF-CEM were 12 µM, greater than 100 µM and 14 µM, respectively.
Consider `CCCC(NC(=O)C1N(C(=O)[C@@H](NC(=O)CC(C)(C)C)C(C)(C)C)CC12Cc1ccccc1C2)C(=O)C(=O)NC1CC1` (some centres undefined), for which the cytotoxic concentration (CC50) in the data set with Huh-7 was greater than 10 µM; with PBMC, 44 µM; in the data set on Vero, 46 µM; in the data set with CCRF-CEM, 35 µM. The concentration giving a half-maximal response (EC50) in the data set on Hepatitis C virus was greater than 10 µM. Moreover, in the data set with Hepatitis C virus, the EC90 was greater than 10 µM.
Consider `CCCC(NC(=O)C1N(C(=O)[C@@H](NC(=O)C2CCCCC2)C(C)(C)C)CC12Cc1ccccc1C2)C(=O)C(=O)NC1CC1` (some centres undefined), for which the 50% cytotoxic concentration (CC50) in the data set with Huh-7 was 10 µM; in the data set with PBMC, 31 µM; with Vero, 43 µM; in the data set on CCRF-CEM, 22 µM. For the same compound, in the data set with Hepatitis C virus, the concentration for a half-maximal effect (EC50) was greater than 10 µM. For the same compound, the 90% effect concentration (EC90) in the data set with Hepatitis C virus was greater than 10 µM.
As to `CCCC(NC(=O)C1N(C(=O)[C@@H](NC(=O)[C@@H](NC(=O)c2cnccn2)C2CCCCC2)C(C)(C)C)CC12CCCCC2)C(=O)C(=O)NCCF` (some centres undefined), the CC50 is greater than 10 µM with Huh-7, 32 µM with PBMC, 21 µM in the data set with Vero and 5.4 µM with CCRF-CEM. In the data set on Hepatitis C virus, the EC50 came out at 5.4 µM. Also, the EC90 in the data set with Hepatitis C virus was determined as 9.7 µM.
`CCCC(NC(=O)C1N(C(=O)[C@@H](NC(=O)NC2CCCCC2)C(C)(C)C)CC12Cc1ccccc1C2)C(=O)C(=O)NC1CC1` (some centres undefined): the 50% cytotoxic concentration (CC50) in the data set with Huh-7 was 8.2 µM; with PBMC, 30 µM; with Vero, 44 µM. The EC50 in the data set with Hepatitis C virus was 8.9 µM. For the same compound, in the data set with Hepatitis C virus, the EC90 was found to be 30 µM.
For the compound `CCCC(NC(=O)C1N(C(=O)[C@@H](NC(=O)Nc2ccc(OC)cc2)C(C)(C)C)CC12Cc1ccccc1C2)C(=O)C(=O)NC1CC1` (some centres undefined), the values for the CC50 in the data set with Huh-7, in the data set with PBMC and with Vero were greater than 10 µM, 22 µM and 43 µM, respectively. Moreover, the EC50 with Hepatitis C virus is greater than 10 µM. Besides, in the data set on Hepatitis C virus, the 90% effect concentration (EC90) is greater than 10 µM.
As to `CCCC(NC(=O)C1N(C(=O)[C@@H](NC(=O)NC(C)(C)C)C(C)(C)C)CC12Cc1ccccc1C2)C(=O)C(=O)NC1CC1` (some centres undefined), the cytotoxic concentration (CC50) with Huh-7 is 27 µM; with PBMC, greater than 100 µM; in the data set with Vero, greater than 100 µM. For the same compound, in the data set with Hepatitis C virus, the EC50 was 13 µM. For the same compound, the EC90 in the data set with Hepatitis C virus came out at 31 µM.
For the compound `CCCC(NC(=O)C1N(C(=O)[C@@H](NC(=O)NC2CCCC2)C(C)(C)C)CC12Cc1ccccc1C2)C(=O)C(=O)NC1CC1` (some centres undefined), the half-maximal cytotoxic concentration (CC50) is greater than 10 µM in the data set with Huh-7, greater than 100 µM in the data set on PBMC and 95 µM in the data set with Vero. In the data set with Hepatitis C virus, the half-maximal effective concentration (EC50) is greater than 10 µM. Moreover, the EC90 in the data set on Hepatitis C virus was greater than 10 µM.
Regarding `CCCC(NC(=O)C1CCN1C(=O)[C@@H](NC(=O)[C@@H](NC(=O)c1cnccn1)C1CCCCC1)C(C)(C)C)C(=O)C(=O)NCCF` (some centres undefined), the CC50 is greater than 10 µM in the data set with Huh-7, 80 µM with PBMC, greater than 100 µM in the data set with Vero and 52 µM in the data set with CCRF-CEM. Further, the EC50 in the data set with Hepatitis C virus was greater than 10 µM. Also, the concentration for an effect of 90% (EC90) in the data set on Hepatitis C virus is greater than 10 µM.
For `CCCC(NC(=O)C1N(C(=O)[C@@H](NC(=O)Nc2ccccc2)C(C)(C)C)CC12Cc1ccccc1C2)C(=O)C(=O)NC1CC1` (some centres undefined), the figures for the 50% cytotoxic concentration (CC50) in the data set with Huh-7, in the data set with PBMC and in the data set with Vero were greater than 10 µM, 15 µM and 46 µM, respectively. For the same compound, the EC50 with Hepatitis C virus was greater than 10 µM. Further, in the data set with Hepatitis C virus, the 90% effect concentration (EC90) was greater than 10 µM.
As for `C=CCNC(=O)C(=O)C(CCC)NC(=O)C1CCN1C(=O)[C@@H](NC(=O)[C@@H](NC(=O)c1cnccn1)C1CCCCC1)C(C)(C)C` (some centres undefined), the CC50 was greater than 10 µM in the data set on Huh-7, 27 µM with PBMC, greater than 100 µM in the data set with Vero and 30 µM with CCRF-CEM. Also, the concentration giving a half-maximal response (EC50) in the data set on Hepatitis C virus was greater than 10 µM. Further, the concentration for an effect of 90% (EC90) in the data set on Hepatitis C virus was greater than 10 µM.
For the compound `CCCC(NC(=O)C1N(C(=O)[C@@H](NC(=O)[C@@H](NC(=O)c2cnccn2)C2CCCCC2)C(C)(C)C)CC12Cc1ccccc1C2)C(=O)C(=O)NC1CC1` (some centres undefined), the CC50 was greater than 10 µM in the data set with Huh-7, greater than 100 µM in the data set on PBMC, greater than 100 µM in the data set with Vero and 72 µM in the data set on CCRF-CEM. In addition, the EC50 in the data set on Hepatitis C virus is greater than 10 µM. Moreover, the EC90 with Hepatitis C virus was greater than 10 µM.
As for `CC(C)(C)[C@H](NC(=O)[C@@H](NC(=O)c1cnccn1)C1CCCCC1)C(=O)N1CC2(Cc3ccccc3C2)C1C(=O)NC(CC1CCC1)C(=O)C(=O)NC1CC1` (some centres undefined), the EC50 with Hepatitis C virus is 0.7 µM. The EC90 in the data set on Hepatitis C virus amounted to 1 µM. Further, the figures for the 50% cytotoxic concentration (CC50) in the data set with PBMC, in the data set with Vero and with CCRF-CEM were 29 µM, greater than 100 µM and 43 µM, respectively.
As for `CCCC(NC(=O)C1CCN1C(=O)[C@@H](NC(=O)[C@@H](NC(=O)c1cnccn1)C1CCCCC1)C(C)(C)C)C(=O)C(=O)NC1CC1` (some centres undefined), the CC50 in the data set with Huh-7 is greater than 10 µM; in the data set on PBMC, greater than 100 µM; in the data set on Vero, greater than 100 µM; in the data set with CCRF-CEM it was greater than 100 µM. In addition, the EC50 in the data set with Hepatitis C virus was greater than 10 µM. Also, the EC90 in the data set with Hepatitis C virus is greater than 10 µM.
For the compound `CCCC(NC(=O)C1CCN1C(=O)[C@@H](NC(=O)[C@@H](NC(=O)c1cnccn1)C1CCCCC1)C(C)(C)C)C(=O)C(=O)NCCOC` (some centres undefined), the 50% cytotoxic concentration (CC50) is greater than 10 µM in the data set on Huh-7, greater than 100 µM in the data set on PBMC, greater than 100 µM in the data set with Vero and 38 µM in the data set on CCRF-CEM. Besides, the EC50 with Hepatitis C virus is greater than 10 µM. In addition, the EC90 in the data set on Hepatitis C virus is greater than 10 µM.
For `CC(C)(C)[C@H](NC(=O)NC1CCCCC1)C(=O)N1CC2(Cc3ccccc3C2)C1C(=O)NC(CC1CCC1)C(=O)C(=O)NC1CC1` (some centres undefined), the CC50 was found to be 5.5 µM in the data set on Huh-7, 15 µM in the data set on PBMC, 26 µM in the data set with Vero and 15 µM in the data set on CCRF-CEM. The EC50 in the data set with Hepatitis C virus stood at 5.8 µM. Also, in the data set with Hepatitis C virus, the concentration for an effect of 90% (EC90) stood at 9.8 µM.
